The target of assay [1] is T1, Adrenergic receptor alpha-1 (Rattus norvegicus) (UniProt P15823+P23944+P43140). Description: (§1) Tested for Alpha adrenergic receptor antagonistic activity on isolated rat vas deferens. In kind it is functional, tissue-based. In a few lines: (§2)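 Isolated rat vas deferens; contractions recorded isometrically with a force-displacement transducer.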
Assay [2] addresses T2, Adrenergic receptor alpha-1 (Rattus norvegicus, UniProt P15823+P23944+P43140).
T2 sequence (P15823 whole entry): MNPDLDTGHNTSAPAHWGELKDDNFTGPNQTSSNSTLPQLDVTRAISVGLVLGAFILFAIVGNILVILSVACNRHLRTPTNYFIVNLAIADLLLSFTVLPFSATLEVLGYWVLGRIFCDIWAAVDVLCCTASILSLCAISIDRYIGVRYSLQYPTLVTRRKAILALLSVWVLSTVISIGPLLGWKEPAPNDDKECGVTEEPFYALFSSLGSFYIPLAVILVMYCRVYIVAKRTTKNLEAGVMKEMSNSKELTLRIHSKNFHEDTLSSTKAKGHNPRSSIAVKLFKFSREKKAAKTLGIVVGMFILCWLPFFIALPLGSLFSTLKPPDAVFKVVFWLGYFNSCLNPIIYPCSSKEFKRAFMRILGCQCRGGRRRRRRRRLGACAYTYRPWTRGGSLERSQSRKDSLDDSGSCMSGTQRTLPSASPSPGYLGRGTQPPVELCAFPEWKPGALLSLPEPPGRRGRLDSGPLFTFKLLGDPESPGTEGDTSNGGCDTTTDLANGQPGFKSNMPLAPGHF
T2 sequence (P23944 whole entry): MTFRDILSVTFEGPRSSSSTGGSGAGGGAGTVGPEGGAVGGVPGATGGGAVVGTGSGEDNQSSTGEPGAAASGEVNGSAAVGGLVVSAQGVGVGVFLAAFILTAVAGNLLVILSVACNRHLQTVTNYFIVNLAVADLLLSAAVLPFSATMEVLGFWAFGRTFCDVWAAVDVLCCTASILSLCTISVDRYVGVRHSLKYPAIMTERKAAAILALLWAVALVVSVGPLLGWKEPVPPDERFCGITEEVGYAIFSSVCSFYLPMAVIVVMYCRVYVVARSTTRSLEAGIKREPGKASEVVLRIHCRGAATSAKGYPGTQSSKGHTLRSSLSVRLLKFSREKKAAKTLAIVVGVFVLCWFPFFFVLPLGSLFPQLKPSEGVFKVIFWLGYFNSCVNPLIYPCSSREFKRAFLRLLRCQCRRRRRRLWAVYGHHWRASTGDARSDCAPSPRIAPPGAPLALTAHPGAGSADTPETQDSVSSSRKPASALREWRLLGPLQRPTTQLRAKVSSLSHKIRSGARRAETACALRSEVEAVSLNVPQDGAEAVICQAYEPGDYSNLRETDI
T2 sequence (P43140 whole entry): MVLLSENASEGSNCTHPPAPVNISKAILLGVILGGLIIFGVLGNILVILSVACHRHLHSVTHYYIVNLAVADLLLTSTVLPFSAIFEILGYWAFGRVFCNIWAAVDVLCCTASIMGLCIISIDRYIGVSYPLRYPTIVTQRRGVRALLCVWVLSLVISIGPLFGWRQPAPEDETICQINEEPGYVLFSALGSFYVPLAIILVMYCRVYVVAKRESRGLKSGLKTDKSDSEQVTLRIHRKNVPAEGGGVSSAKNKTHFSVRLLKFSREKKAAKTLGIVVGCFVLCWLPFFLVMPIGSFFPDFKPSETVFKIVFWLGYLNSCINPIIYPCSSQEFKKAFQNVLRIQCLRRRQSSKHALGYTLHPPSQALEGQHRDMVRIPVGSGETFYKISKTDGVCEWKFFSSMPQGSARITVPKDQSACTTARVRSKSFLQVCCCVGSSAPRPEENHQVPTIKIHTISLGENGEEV
The assay is described as §1. Type of assay: functional, tissue-based. In outline:
as §2

The target in assay [3] is T1, Adrenergic receptor alpha-1 (Rattus norvegicus). Particulars: Vas deferens.
Assay [4] has the same target. As to conditions: Vas deferens. The source holds these as a separate data set.
The target is the same in assay [5]. Briefly: (§3) Tested for alpha adrenergic receptor agonistic activity on isolated rat vas deferens. In kind it is functional, tissue-based. In outline:
as §2

Assay [6] concerns the target T3, Adrenergic receptor beta (Homo sapiens, UniProt P08588+P07550+P13945). Description: Inhibition of beta adrenergic receptor on isolated guinea pig atria against isoprenaline at 4E-8M. Details: species or system Cavia porcellus. Particulars: target entry is the homologue from another species.
In assay [7] the target is T3, Adrenergic receptor beta. Particulars: Cavia porcellus.
The target in assay [8] is T2, Adrenergic receptor alpha-1. The assay is described as §3. Type of assay: functional, tissue-based. In outline:
as §2

As usually defined, the pA2 is a measure of antagonist potency on a negative log scale. A higher pA2 goes with higher antagonist potency. In assay [1], `COc1ccc(OC)c(C2OCCNC2C)c1` (stereo not drawn) yielded a pA2-pA10 of 0.27 and a pA10 of 3.2. For the same compound, the pA2 in assay [2] came to 3.48.
Take `COc1ccc(OC)c(C(O)CN)c1` (stereo not drawn) [DESGLYMIDODRINE]: in assay [1], the pA2-pA10 came to 0.74 and the pA10 worked out at 3.3. Moreover, in assay [2], the pA2 was found to be 4.04. This compound also came in with a pD10 in assay [3] of 6. Moreover, the pD2 in assay [4] is 5.15.
As to `COc1ccc(OC)c(C2CNCCO2)c1` (stereo not drawn), in assay [1], the pA2-pA10 turned out to be 0.45 and the pA10 worked out at 2.95. In assay [2], this compound had a pA2 of 3.4.
Compound `Cc1ccc(N(CC2=NCCN2)c2cccc(O)c2)cc1` registered a pA10 in assay [5] of 6.02.
In assay [1], `COc1ccc(OC)c(C(O)CNC(C)C)c1` (stereo not drawn) registered a pA2-pA10 of 0.26 and a pA10 of 2.48. In assay [6], the pA2 is given as 4.77. The compound further gave a pA10 in assay [7] of 4.08.
In turn, `COc1ccc(OC)c(C(O)C(C)N)c1` (stereo not drawn) showed a pD10 in assay [3] of 5.61. The same compound yielded a pD2 in assay [4] of 4.42.
On to `COc1ccc(OC)c(C2CN(C)CCO2)c1` (stereo not drawn), for which, in assay [1], the pA2-pA10 stood at 0.76 and the pA10 was found to be 2.85. Moreover, in assay [2], the pA2 was found to be 3.61.
As for `COc1ccc(OC)c(C2CN(C(C)C)CCO2)c1` (stereo not drawn), in assay [1], the pA2-pA10 came out at 0.19 and the pA10 came to 2.95. Also, the pA2 in assay [2] is recorded as 3.14.
In assay [5], `CNCC(O)c1cc(OC)ccc1OC` (stereo not drawn) yielded a pA10 of 3.16, a pD2 of 5.22 and a pD10 of 6.07. Besides, the pA2 in assay [8] is recorded as 3.91.

The values are drawn from ChEMBL document CHEMBL1122331, “Conformational effects on the activity of drugs. 10. Synthesis, conformation, and pharmacological properties of 1-(2,5-dimethoxyphenyl)-2-aminoethanols and their morpholine analogues” (J Med Chem, 1983).
